What was measured:
[1] = Half life in Sprague-Dawley rat at 10 mg/kg, po; assay type: ADME, organism-based; set-up: dose 10 mg/kg, route oral; settings: in vivo
Summary of the method: (§1)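 SD rats received 2 mg/kg iv in 50% DMSO/50% PEG200, or 10 mg/kg po in 2% Tween/0.5% methyl cellulose in water. PK parameters come from each route.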

[2] = Cmax in Sprague-Dawley rat at 10 mg/kg, po; assay type: ADME, organism-based; set-up: dose 10 mg/kg, route oral; settings: in vivo; summary of the method: as §1
Mus musculus [3] = species on record: Mus musculus; assay: Toxicity in C57B6 DIO mouse assessed as elevation of alanine aminotransferase at 0.3 mg/g of food after 31 days; assay type: organism-based; settings: in vivo, po, 744 h
[4] = Half life in C57B6 mouse at 2 mg/kg, iv; assay type: ADME, organism-based; set-up: dose 2 mg/kg, route intravenous; settings: in vivo
Summary of the method: (§2)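 Male C57B6 mice. IV dose of 2 mg/kg in 50% DMSO/50% PEG200. Oral dose of 10 mg/kg in 2% Tween/0.5% methyl cellulose in water. Values are PK parameters from the iv and po arms.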

[5] = molecular target: T1, 11-beta-hydroxysteroid dehydrogenase type 2 (Homo sapiens, UniProt P80365); assay: Inhibition of human 11beta-HSD2 expressed in CHO cells using […] as substrate incubated for 30 mins prior to substrate addition measured after 120 mins by scintillation counting analysis; assay type: cell-based
T1 sequence (P80365 whole entry): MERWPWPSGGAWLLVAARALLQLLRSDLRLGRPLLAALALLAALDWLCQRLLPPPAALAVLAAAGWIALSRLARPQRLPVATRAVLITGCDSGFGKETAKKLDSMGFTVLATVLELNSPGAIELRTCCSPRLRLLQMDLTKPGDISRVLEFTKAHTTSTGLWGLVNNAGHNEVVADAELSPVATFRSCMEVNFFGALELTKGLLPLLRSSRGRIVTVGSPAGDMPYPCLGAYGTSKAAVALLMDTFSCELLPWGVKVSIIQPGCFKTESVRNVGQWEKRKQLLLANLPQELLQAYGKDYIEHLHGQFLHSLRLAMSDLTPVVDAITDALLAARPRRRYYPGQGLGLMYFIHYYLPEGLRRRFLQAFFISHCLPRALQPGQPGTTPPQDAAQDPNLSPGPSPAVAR

[6] = Clearance in Sprague-Dawley rat at 2 mg/kg, iv; assay type: ADME, organism-based; set-up: dose 2 mg/kg, route intravenous; settings: in vivo; summary of the method: as §1
[7] = Half life in rat liver microsomes; assay type: ADME, Microsome
[8] = Tmax in Sprague-Dawley rat at 10 mg/kg, po; assay type: ADME, organism-based; set-up: dose 10 mg/kg, route oral; settings: in vivo; summary of the method: as §1
Mus musculus [9] = species on record: Mus musculus; assay: Antidiabetic activity in C57B6 DIO mouse assessed as reduction in fed glucose level at 0.3 mg/g of food after 31 days by HPLC analysis relative to untreated control; assay type: functional; set-up: scale not given: the % may be the effect or the level left
Summary of the method: (§3)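 Male C57B6 mice, 5.5–7 months old, kept on a 35.5% fat diet for 4 months. Compound was mixed into food at 0.3 mg drug/g food for 31 days. Controls received diet 12492. Glucose and insulin were measured fed and fasting.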

[10] = Tmax in Beagle dog at 5 mg/kg, po; settings: in vivo
[11] = molecular target: T2, Peroxisome proliferator-activated receptor delta (Homo sapiens, UniProt Q03181); assay: Inhibition of PPARbeta (unknown origin)
T2 sequence (Q03181 whole entry): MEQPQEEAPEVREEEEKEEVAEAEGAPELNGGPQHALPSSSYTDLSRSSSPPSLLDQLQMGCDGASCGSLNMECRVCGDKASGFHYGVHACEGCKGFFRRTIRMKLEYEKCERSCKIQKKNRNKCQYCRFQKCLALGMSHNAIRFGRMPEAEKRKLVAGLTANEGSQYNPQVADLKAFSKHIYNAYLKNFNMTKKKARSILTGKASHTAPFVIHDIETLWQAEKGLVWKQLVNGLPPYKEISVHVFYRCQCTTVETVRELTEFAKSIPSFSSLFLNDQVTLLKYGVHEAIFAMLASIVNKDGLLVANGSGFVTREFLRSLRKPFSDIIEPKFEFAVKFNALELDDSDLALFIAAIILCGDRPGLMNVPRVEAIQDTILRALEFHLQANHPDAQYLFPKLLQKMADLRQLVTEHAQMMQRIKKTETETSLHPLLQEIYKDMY

Mus musculus [12] = assay: Ex vivo inhibition of 11beta-HSD1 in C57B16 mouse epididymal fat assessed as conversion of [3H]-cortisone to [3H]-cortisol at 10 mg/kg, po after 5 hrs by HPLC analysis relative to vehicle-treated control; assay type: functional
Summary of the method: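 Mice were dosed orally at 10 mg/kg. Epididymal fat was collected 5 h after dosing for the ex vivo readout.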

[13] = Half life in Beagle dog at 5 mg/kg, po; settings: in vivo
[14] = Volume of distribution at steady state in C57B6 mouse at 2 mg/kg, iv; assay type: ADME, organism-based; set-up: dose 2 mg/kg, route intravenous; settings: in vivo, read-out: Vdss; summary of the method: as §2
[15] = molecular target: 11-beta-hydroxysteroid dehydrogenase 1 (Homo sapiens, UniProt P28845); assay: Inhibition of human 11beta-HSD1 expressed in CHO cells using cortisone as substrate incubated for 30 mins prior to substrate addition measured after 120 mins by chemiluminescence assay
[16] = AUC in C57B6 mouse at 2 mg/kg, iv; assay type: ADME, organism-based; set-up: dose 2 mg/kg, route intravenous; settings: plasma; summary of the method: as §2
[17] = Clearance in Beagle dog at 2 mg/kg, iv; assay type: ADME, organism-based, Canis lupus familiaris; set-up: dose 2 mg/kg, route intravenous; settings: in vivo
Summary of the method: (§4)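 Male dogs were given 2 mg/kg intravenously in 50% DMSO/50% PEG200.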

Mus musculus [18] = species on record: Mus musculus; assay: Antidiabetic activity in C57B6 DIO mouse assessed as reduction in fed insulin level at 0.3 mg/g of food after 31 days by HPLC analysis relative to untreated control; assay type: functional; set-up: scale not given: the % may be the effect or the level left; summary of the method: as §3
[19] = AUC in Beagle dog at 2 mg/kg, iv; assay type: ADME, organism-based, Canis lupus familiaris; set-up: dose 2 mg/kg, route intravenous; settings: plasma; summary of the method: as §4
[20] = Half life in C57B6 mouse at 10 mg/kg, po; assay type: ADME, organism-based; set-up: dose 10 mg/kg, route oral; settings: in vivo; summary of the method: as §2
[21] = Half life in human liver microsomes; assay type: ADME, Microsome
[22] = Half life in Beagle dog at 2 mg/kg, iv; assay type: ADME, organism-based, Canis lupus familiaris; set-up: dose 2 mg/kg, route intravenous; settings: in vivo; summary of the method: as §4

Sequence of 11-beta-hydroxysteroid dehydrogenase 1 (P28845 whole entry): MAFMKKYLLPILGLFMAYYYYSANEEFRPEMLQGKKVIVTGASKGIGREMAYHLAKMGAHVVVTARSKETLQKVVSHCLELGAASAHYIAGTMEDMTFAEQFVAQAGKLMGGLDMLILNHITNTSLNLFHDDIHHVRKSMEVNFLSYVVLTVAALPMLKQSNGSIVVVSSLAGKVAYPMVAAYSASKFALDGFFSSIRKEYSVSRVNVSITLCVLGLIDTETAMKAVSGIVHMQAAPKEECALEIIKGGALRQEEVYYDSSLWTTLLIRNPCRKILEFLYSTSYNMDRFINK

- half-life [1]: 3.3 h
- Cmax [2]: 656 ng/mL
- half-life [4]: 6.1 h
- IC50 [5]: > 100 µM
- clearance [6]: 8 mL/min/kg
- half-life [7]: > 0.5 h
- Tmax [8]: 1.8 h
- Tmax [10]: 2.8 h
- IC50 [11]: > 100 µM
- half-life [13]: 17.2 h
- Vd [14]: 4.2 L/kg
- IC50 [15]: 0.01 µM
- AUC [16]: 3600 ng·h/mL
- clearance [17]: 1 mL/min/kg
- AUC [19]: 32400 ng·h/mL
- half-life [20]: 4.8 h
- half-life [21]: > 0.5 h
- half-life [22]: 20.3 h
Structure (SMILES): C[C@@H]1CN(c2ccc(F)cc2C(F)(F)F)CCN1S(=O)(=O)c1ccc([C@@](O)(C(N)=O)C(F)(F)F)s1
- Activity (Mus musculus [3]): Non-toxic
- Activity (Mus musculus [9]): 19%
- inhibition in vivo at 10 mg/kg (Mus musculus [12]): 75%
- Activity (Mus musculus [18]): 44%

From ChEMBL document CHEMBL2321820, “Discovery of HSD-621 as a Potential Agent for the Treatment of Type 2 Diabetes” (ACS Med Chem Lett, 2013)
